DENV2 CPE rescue: protects cells from dengue virus 2 cytopathic effect | CPE inhibition, % at 9.99 µM | DENV2-infected cells, cytopathic effect rescue, plate reader | 350,000 tested, 1.7% active; in the data active = CPE inhibition above about 20%, passing the limit was not always enough; tested in BHK-21 cells
Statin myotox sup: suppression of simvastatin myotoxicity. AID 602340. rescue of ATP level, % at 7.49 µM. C2C12 myotubes + simvastatin, ATP luminescence, 48 h; scaled: DMSO 0, geranylgeraniol control 100. 330,000 tested, 0.78% active;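 active = mean ATP rescue above about 67%, or every replicate alone reaching that limit, limit read from the data, passing the limit was not always enough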;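 also: myotubes were challenged with 10 µM simvastatin during compound exposure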
E-selectin induc: E-selectin induction on HUVECs | 260,000 tested, 0.37% active | P16581 | HUVEC E-selectin immunofluorescence imaging; normalized: neutral wells 0, TNF-alpha wells 100 | AID 686992 | activation, % at 7.58 µM;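 active = mean E-selectin-positive cell signal at least 10% of the positive control, reached in at least 60% of replicates, without over 20% cell loss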
Target sequence (P16581 whole entry, looked up): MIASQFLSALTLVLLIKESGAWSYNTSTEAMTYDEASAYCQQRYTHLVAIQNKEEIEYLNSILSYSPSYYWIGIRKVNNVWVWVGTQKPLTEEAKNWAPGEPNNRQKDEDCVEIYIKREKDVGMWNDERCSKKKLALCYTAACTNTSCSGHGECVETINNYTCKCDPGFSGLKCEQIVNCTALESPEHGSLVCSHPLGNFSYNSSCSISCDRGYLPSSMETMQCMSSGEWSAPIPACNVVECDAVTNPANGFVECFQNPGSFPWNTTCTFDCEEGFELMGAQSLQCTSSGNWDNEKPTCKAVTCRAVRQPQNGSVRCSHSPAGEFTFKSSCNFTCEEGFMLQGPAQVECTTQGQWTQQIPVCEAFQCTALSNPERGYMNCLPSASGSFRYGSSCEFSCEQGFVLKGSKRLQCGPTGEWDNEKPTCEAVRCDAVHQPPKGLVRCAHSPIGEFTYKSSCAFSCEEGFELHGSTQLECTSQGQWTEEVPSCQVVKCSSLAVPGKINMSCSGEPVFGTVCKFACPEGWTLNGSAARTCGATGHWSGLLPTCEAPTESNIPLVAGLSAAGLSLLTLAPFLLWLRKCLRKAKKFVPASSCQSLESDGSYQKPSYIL
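assay system = HUVEC, human umbilical vein endothelial cells | input = 3,000 HUVEC seeded per well | medium = EGM-2 growth medium on 0.1% gelatin-coated wells | dosing = one compound dose added by pin transfer | signal = immunofluorescence imaging | read-out basis = % PE-positive cells | control set = TNF-alpha, DMSO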
Large screens that a line does not name were inactive; ! = not active in a repeat. Shown are actives, neighbours in structure and some others; about 2.2% of the full set was active somewhere.

CO[C@@H]1CN(C)C(=O)c2ccc(NS(C)(=O)=O)cc2OC[C@@H](C)N(Cc2cncnc2)C[C@H]1C	none
CC(C)NC(=O)N(C)C[C@@H]1Oc2ccc(NS(=O)(=O)c3cccs3)cc2C(=O)N([C@@H](C)CO)C[C@@H]1C	none (no result: DENV2 CPE rescue, Statin myotox sup)
C[C@H](CO)N1C[C@H](C)[C@H](CN(C)S(=O)(=O)c2ccc(Cl)cc2)Oc2ccc(N(C)C)cc2C1=O	none (no result: E-selectin induc)
O=C(Nc1ccc2nc(-c3cccnc3)[nH]c2c1)C1CCCCC1	none (no result: DENV2 CPE rescue, E-selectin induc)
c1ccc(-c2nc3ccccc3n2C(c2ccccc2)c2nc3ccccc3[nH]2)cc1 (centres undefined)	none (no result: Statin myotox sup)
O=S(=O)(NC[C@H]1N[C@@H](CO)[C@H]1c1ccc(C2=CCCC2)cc1)c1ccccc1	DENV2 CPE rescue 32.1
COc1ccc(NC(=O)Nc2ccc3c(c2)C(=O)N([C@@H](C)CO)C[C@@H](C)[C@@H](CN(C)S(=O)(=O)c2ccc(F)cc2)OCCCC[C@@H](C)O3)cc1	DENV2 CPE rescue 30 (no result: Statin myotox sup, E-selectin induc)
COc1ccc(CNC(=O)CCNC(=O)c2ccco2)cc1OC	DENV2 CPE rescue 39
C[C@H]1CN([C@@H](C)CO)C(=O)Cc2cc(NS(=O)(=O)c3cn(C)cn3)ccc2O[C@H]1CN(C)S(=O)(=O)c1ccc(Cl)cc1	none (no result: DENV2 CPE rescue)
CC1CCN(CCOCCOc2ccc(Br)cc2Cl)CC1	none (no result: DENV2 CPE rescue)
C[C@@H]1CN([C@H](C)CO)C(=O)c2cc(NS(C)(=O)=O)ccc2O[C@@H](C)CCCCO[C@@H]1CN(C)S(=O)(=O)c1ccc(Cl)cc1	none
Cc1noc(C)c1NC(=O)N[C@@H]1CC[C@@H](CCNC(=O)C2CCCC2)O[C@@H]1CO	none
COc1ccc(C(=O)Nc2ccc3c(c2)OC[C@@H](C)N(C(C)=O)C[C@@H](C)[C@@H](OC)CN(C)C3=O)cc1	none
O=C(C[C@H]1CC[C@@H]2[C@H](COC[C@H](O)CN2Cc2ccccc2F)O1)N1CCc2ccccc2C1	none
O=C1CN(S(=O)(=O)Cc2ccccc2)C[C@H]2[C@H](c3ccc(C#Cc4ccc(F)cc4)cc3)[C@@H](CO)N12	DENV2 CPE rescue 38 (no result: Statin myotox sup)
Cc1noc(C)c1NC(=O)N(C)C[C@@H]1Oc2ccc(NC(=O)NC3CCCCC3)cc2CC(=O)N([C@@H](C)CO)C[C@H]1C	DENV2 CPE rescue 23.7
CCN(CC)C1CCN(Cc2c(C(=O)N3CCCCCCC3)nc3ccc(Cl)cn23)C1 (centres undefined)	DENV2 CPE rescue 35
C[C@H](CO)N1C[C@H](C)[C@H](CN(C)C)Oc2ccc(NC(=O)Nc3ccc(C(F)(F)F)cc3)cc2C1=O	none
CC(C)NC(=O)N(C)C[C@H]1Oc2c(NC(=O)c3ccc(-c4nccs4)cc3)cccc2C(=O)N([C@@H](C)CO)C[C@@H]1C	none (no result: Statin myotox sup)
C[C@@H]1CCCCO[C@@H](CN(C)C(=O)CCCN(C)C)[C@@H](C)CN([C@H](C)CO)C(=O)c2cc(NC(=O)Cc3ccccc3)ccc2O1	DENV2 CPE rescue 141.9 (no result: Statin myotox sup, E-selectin induc)
Cc1c(C(=O)N2CCN(C)CC2)oc2c1C(=O)CC(C)(C)C2	none (no result: E-selectin induc)
C[C@H]1CN([C@@H](C)CO)C(=O)Cc2cc(NS(=O)(=O)c3cn(C)cn3)ccc2O[C@H]1CN(C)C(=O)Nc1ccc(C(F)(F)F)cc1	none (no result: E-selectin induc)
COc1ccc(NC(=O)N(C)C[C@@H]2Oc3ncc(C#C[C@H](C)O)cc3C(=O)N([C@@H](C)CO)C[C@@H]2C)cc1	none
CC(C)(C)OC(=O)N1CCC[C@@H]1C(=O)N1CCC[C@@H]1C(=O)NCc1ccccc1Cl	DENV2 CPE rescue 33.5 (no result: Statin myotox sup)
COc1ccc(C(C(=O)NCc2ccccc2)n2c(-c3ccncc3)nc3ccccc32)cc1 (centres undefined)	DENV2 CPE rescue 22.0 (no result: Statin myotox sup)
COc1cccc(-c2ccc3n(c2=O)C[C@@H]2[C@@H](CO)[C@H](C(=O)NC4CCCC4)[C@H]3N2C)c1	none
CCCC#Cc1ccc2c(c1)O[C@@H](CN(C)CCC)[C@@H](C)CN([C@@H](C)CO)S2(=O)=O	E-selectin induc 85.1
CCC(=O)Nc1ccc2c(c1)OC[C@@H](C)N(Cc1cccnc1)C[C@H](C)[C@H](OC)CN(C)C2=O	none
COC(=O)C[C@@H]1C=C[C@H](NS(=O)(=O)c2ccc(OC)cc2)[C@H](CO)O1	none
C[C@H](CO)N1C[C@H](C)[C@H](CN(C)C)Oc2c(NS(C)(=O)=O)cccc2C1=O	none
C[C@@H]1CN([C@H](C)CO)C(=O)c2cccc(NC(=O)c3ccc(-c4nccs4)cc3)c2O[C@@H]1CN(C)C(=O)Nc1ccc(F)cc1	DENV2 CPE rescue 63, Statin myotox sup 87
Cc1c(OCC(=O)N2C[C@H]3C[C@@H](C2)c2cccc(=O)n2C3)ccc2c3c(c(=O)oc12)CCCC3	none (no result: E-selectin induc)
CC(C)NC(=O)Nc1ccc2c(c1)C(=O)N([C@@H](C)CO)C[C@H](C)[C@@H](CN(C)C(=O)NC1CCCCC1)O2	none
C[C@H](CO)N1C[C@H](C)[C@H](CN(C)C(=O)CCCN(C)C)OCCCC[C@H](C)Oc2ccc(NC(=O)Nc3ccc(F)cc3)cc2C1=O	none (no result: Statin myotox sup)
COc1ccc(S(=O)(=O)N(C)C[C@@H]2Oc3c(NC(=O)Nc4ccc(C(F)(F)F)cc4)cccc3C(=O)N([C@@H](C)CO)C[C@@H]2C)cc1	none (no result: E-selectin induc)
O=C(CCn1cccc1)NC1CCCc2ccccc21 (centres undefined)	Statin myotox sup 152.4 (no result: DENV2 CPE rescue, E-selectin induc)
NC(=O)c1ccc(NC(=O)CCC(=O)N2CCN(S(=O)(=O)c3ccc(Cl)cc3)CC2)cc1	none (no result: Statin myotox sup, E-selectin induc)
C[C@H](CO)N1C[C@H](C)[C@H](CN(C)Cc2ccc(-c3ccccc3)cc2)Oc2ccc(NC(=O)NC3CCCCC3)cc2CC1=O	DENV2 CPE rescue 22
COC(=O)C[C@@H]1C=C[C@@H](NS(=O)(=O)c2ccc(OC)cc2)[C@@H](CO)O1	DENV2 CPE rescue 23.3!
CC(=O)N1[C@H](CN(C)C(=O)c2ccccc2F)[C@@H](c2ccccc2)[C@@H]1CO	DENV2 CPE rescue 61.2
COc1ccc(C(=O)c2[nH]c(N)c(C(=O)NCCc3c[nH]c4ccccc34)c2-c2ccccc2C(F)(F)F)cc1	none (no result: Statin myotox sup)
CCC(=O)N1[C@@H](CO)[C@H](c2ccc(-c3ccc(C#N)cc3)cc2)C12CN(C(C)=O)C2	none (no result: Statin myotox sup)
O=S(=O)(c1cccc(F)c1)N1CCN(Cc2cccc(OCCO)c2)CC1	none (no result: Statin myotox sup, E-selectin induc)
CCOc1ccccc1C1C(C(=O)Nc2ccccc2OC)=C(C)Nc2nc(CCCO)nn21 (centres undefined)	DENV2 CPE rescue 57
O=C(O)C[C@@H]1C[C@@H]2c3cc(NS(=O)(=O)c4ccccc4)ccc3O[C@@H]2[C@@H](CO)O1	none (no result: Statin myotox sup)
CN1c2ccc(C#Cc3cccnc3)cc2[C@@H]2[C@@H](CCN2S(=O)(=O)c2ccccc2F)[C@H]1CO	none
C[C@H](CO)N1C[C@H](C)[C@H](CN(C)C(=O)Nc2ccc(F)cc2)Oc2ccc(NC(=O)Nc3ccc(C(F)(F)F)cc3)cc2CC1=O	none
O=C(CCNC(=O)OCC1c2ccccc2-c2ccccc21)NOCc1ccccc1	DENV2 CPE rescue 29 (no result: E-selectin induc)
CCOc1ccc(C2C(C(=O)Nc3ccc(F)cc3)=C(C)Nc3nc(CCCO)nn32)cc1 (centres undefined)	none
C[C@@H]1CN([C@H](C)CO)C(=O)c2cccc(NC(=O)c3ccc(-c4nccs4)cc3)c2O[C@H]1CN(C)C(=O)Nc1ccc(F)cc1	none
C[C@@H]1CN([C@@H](C)CO)C(=O)c2cc(NC(=O)CCCN(C)C)ccc2O[C@@H](C)CCCCO[C@@H]1CN(C)S(=O)(=O)c1ccccc1	DENV2 CPE rescue 30.9 (no result: Statin myotox sup)
C[C@@H]1CCCCO[C@@H](CN(C)Cc2ccccc2)[C@@H](C)CN([C@@H](C)CO)C(=O)c2cc(NS(=O)(=O)c3ccc(Cl)cc3)ccc2O1	none (no result: Statin myotox sup, E-selectin induc)
Cc1ccc(S(=O)(=O)N(C)C[C@H]2Oc3ccc(NC(=O)Cn4cnnn4)cc3CC(=O)N([C@H](C)CO)C[C@@H]2C)cc1	none
C[C@@H]1CN([C@@H](C)CO)C(=O)c2cccc(NC(=O)C3CCOCC3)c2O[C@@H]1CN(C)Cc1ccc(Oc2ccccc2)cc1	none

Screens from PubChem.
